# According to ChEMBL document CHEMBL1811814, “Synthesis and evaluation of indole, pyrazole, chromone and pyrimidine based conjugates for tumor growth inhibitory activities--development of highly efficacious cytotoxic agents” (Eur J Med Chem, 2010):
# Experiments:
# Assay type in all cases: functional
# [1] = tested on: HCT-15; assay: Growth inhibition of human HCT15 cells
# [2] = tested on: SK-MEL-28; assay: Growth inhibition of human SK-MEL-28 cells assessed tumor cell growth at 10^-5 M; design: scale not given: the % may be the effect or the level left
# Outline: (§1)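 NCI 60-human-tumor-cell-line panel screen. Each compound was tested at a single concentration of 10^-5 M, and percent growth of tumor cells was recorded for each cell line. Growth inhibition was expressed from these percent-growth values.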
# [3] = tested on: TK-10; assay: Growth inhibition of human TK10 cells assessed tumor cell growth at 10^-5 M; design: scale not given: the % may be the effect or the level left
# Outline: (§2)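 Single-dose screen at 10^-5 M across the 60 human tumor cell line panel, run to NCI standards. The value is the percent growth of each cell line in the presence of compound. Compounds active at this dose moved on to five-concentration testing (10^-4 to 10^-8 M).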
# [4] = tested on: UACC-62; assay: Growth inhibition of human UACC62 cells
# [5] = tested on: SF-295; assay: Growth inhibition of human SF295 cells assessed tumor cell growth at 10^-5 M; design: scale not given: the % may be the effect or the level left; outline: as §1
# [6] = tested on: K562; assay: Growth inhibition of human K562 cells
# [7] = tested on: DU-145; assay: Growth inhibition of human DU145 cells assessed tumor cell growth at 10^-5 M; design: scale not given: the % may be the effect or the level left; outline: as §1
# [8] = tested on: BT-549; assay: Growth inhibition of human BT549 cells assessed tumor cell growth at 10^-5 M; design: scale not given: the % may be the effect or the level left; outline: as §1
# [9] = tested on: CCRF-CEM; assay: Growth inhibition of human CCRF-CEM cells assessed tumor cell growth at 10^-5 M; design: scale not given: the % may be the effect or the level left; outline: as §1
# [10] = tested on: HL-60(TB); assay: Growth inhibition of human HL-60(TB) cells
# [11] = tested on: HT-29; assay: Growth inhibition of human HT-29 cells assessed tumor cell growth at 10^-5 M; design: scale not given: the % may be the effect or the level left; outline: as §1
# [12] = tested on: MDA-MB-435; assay: Growth inhibition of human MDA-MB-435 cells assessed tumor cell growth at 10^-5 M; design: scale not given: the % may be the effect or the level left; outline: as §1
# [13] = tested on: Malme-3M; assay: Growth inhibition of human MALME-3M cells
# [14] = tested on: RXF 393; assay: Growth inhibition of human RXF393 cells
# [15] = tested on: T47D; assay: Growth inhibition of human T47D cells
# [16] = tested on: MOLT-4; assay: Growth inhibition of human MOLT4 cells
# [17] = tested on: UO-31; assay: Growth inhibition of human UO31 cells
# [18] = tested on: HOP-62; assay: Growth inhibition of human HOP62 cells assessed tumor cell growth at 10^-5 M; design: scale not given: the % may be the effect or the level left; outline: as §1
# [19] = tested on: U-251; assay: Growth inhibition of human U251 cells assessed tumor cell growth at 10^-5 M; design: scale not given: the % may be the effect or the level left; outline: as §2
# [20] = tested on: SK-OV-3; assay: Growth inhibition of human SKOV3 cells assessed tumor cell growth at 10^-5 M; design: scale not given: the % may be the effect or the level left; outline: as §1
# [21] = tested on: SW-620; assay: Growth inhibition of human SW620 cells
# [22] = Growth inhibition of human […] cells assessed tumor cell growth at 10^-5 M; design: scale not given: the % may be the effect or the level left; outline: as §1
# [23] = tested on: SF-268; assay: Growth inhibition of human SF268 cells
# [24] = tested on: OVCAR-5; assay: Growth inhibition of human OVCAR5 cells assessed tumor cell growth at 10^-5 M; design: scale not given: the % may be the effect or the level left; outline: as §1
# [25] = tested on: COLO 205; assay: Growth inhibition of human COLO205 cells
# [26] = Growth inhibition of human RPMI8266 cells
# [27] = tested on: PC-3; assay: Growth inhibition of human PC3 cells assessed tumor cell growth at 10^-5 M; design: scale not given: the % may be the effect or the level left; outline: as §1
# [28] = tested on: A549; assay: Growth inhibition of human A549 cells
# [29] = tested on: 786-0; assay: Growth inhibition of human 786-0 cells
# [30] = tested on: UACC-257; assay: Growth inhibition of human UACC257 cells assessed tumor cell growth at 10^-5 M; design: scale not given: the % may be the effect or the level left; outline: as §2
# [31] = tested on: NCI-H522; assay: Growth inhibition of human NCI-H522 cells
# [32] = tested on: A498; assay: Growth inhibition of human A498 cells
# [33] = tested on: UACC-257; assay: Growth inhibition of human UACC257 cells
# [34] = Growth inhibition of human Hs 578T cells
# [35] = tested on: SF-539; assay: Growth inhibition of human SF539 cells
# [36] = tested on: SNB-19; assay: Growth inhibition of human SNB19 cells
# [37] = tested on: CAKI-1; assay: Growth inhibition of human Caki1 cells assessed tumor cell growth at 10^-5 M; design: scale not given: the % may be the effect or the level left; outline: as §1
# [38] = tested on: RXF 393; assay: Growth inhibition of human RXF393 cells assessed tumor cell growth at 10^-5 M; design: scale not given: the % may be the effect or the level left; outline: as §1
# [39] = tested on: OVCAR-3; assay: Growth inhibition of human OVCAR3 cells
# [40] = tested on: SF-268; assay: Growth inhibition of human SF268 cells assessed tumor cell growth at 10^-5 M; design: scale not given: the % may be the effect or the level left; outline: as §1
# [41] = tested on: NCI-H460; assay: Growth inhibition of human NCI-H460 cells
# [42] = tested on: MOLT-4; assay: Growth inhibition of human MOLT4 cells assessed tumor cell growth at 10^-5 M; design: scale not given: the % may be the effect or the level left; outline: as §1
# [43] = tested on: Malme-3M; assay: Growth inhibition of human MALME-3M cells assessed tumor cell growth at 10^-5 M; design: scale not given: the % may be the effect or the level left; outline: as §1
# [44] = tested on: IGROV-1; assay: Growth inhibition of human IGROV1 cells assessed tumor cell growth at 10^-5 M; design: scale not given: the % may be the effect or the level left; outline: as §1
# [45] = tested on: SF-539; assay: Growth inhibition of human SF539 cells assessed tumor cell growth at 10^-5 M; design: scale not given: the % may be the effect or the level left; outline: as §1
# [46] = tested on: CAKI-1; assay: Growth inhibition of human Caki1 cells
# [47] = tested on: SNB-75; assay: Growth inhibition of human SNB75 cells assessed tumor cell growth at 10^-5 M; design: scale not given: the % may be the effect or the level left; outline: as §2
# [48] = tested on: MDA-MB-231; assay: Growth inhibition of human MDA-MB-231 cells
# [49] = tested on: HL-60(TB); assay: Growth inhibition of human HL-60(TB) cells assessed tumor cell growth at 10^-5 M; design: scale not given: the % may be the effect or the level left
# Outline: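 HL-60(TB), part of the 60-line panel, tested at a single concentration of 10^-5 M. The read-out is percent tumor cell growth relative to untreated growth.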
# [50] = read-out: LC50 (the source's name)
compound,measurement,setting,value
O=C1Nc2ccccc2/C1=C/c1cn(C(=O)c2c(Cl)cccc2Cl)c2ccccc12,GI50,[1],3.4 µM
same,CC50,[1]; [50],> 100 µM
same,Activity,[2],81.4%
same,Activity,[3],90.7%
same,GI50,[4],4.9 µM
same,CC50,[4]; [50],61.6 µM
same,Activity,[5],44.5%
same,GI50,[6],3.1 µM
same,CC50,[6]; [50],> 100 µM
same,Activity,[7],59.2%
same,Activity,[8],51.7%
same,Activity,[9],70.5%
same,GI50,[10],2.4 µM
same,CC50,[10]; [50],> 100 µM
same,Activity,[11],69.6%
same,Activity,[12],85.6%
same,GI50,[13],2.6 µM
same,CC50,[13]; [50],58.8 µM
same,GI50,[14],4.1 µM
same,CC50,[14]; [50],43.6 µM
same,GI50,[15],4.1 µM
same,CC50,[15]; [50],> 100 µM
same,GI50,[16],2.8 µM
same,LC50,[16],> 100 µM
same,GI50,[17],1.1 µM
same,CC50,[17]; [50],48.9 µM
same,Activity,[18],88.7%
same,Activity,[19],35.8%
same,Activity,[20],71.8%
same,GI50,[21],2.9 µM
same,CC50,[21]; [50],52.4 µM
same,Activity,[22],51.8%
same,GI50,[23],2.4 µM
same,CC50,[23]; [50],57.5 µM
same,Activity,[24],84.9%
same,GI50,[25],7.6 µM
same,LC50,[25],54.9 µM
same,GI50,[26],3.4 µM
same,CC50,[26]; [50],> 100 µM
same,Activity,[27],41.7%
same,GI50,[28],3.2 µM
same,CC50,[28]; [50],> 100 µM
same,GI50,[29],3.3 µM
same,CC50,[29]; [50],91.2 µM
same,Activity,[30],79.1%
same,GI50,[31],4.2 µM
same,LC50 (concentration killing 50% of cells),[31],54.9 µM
same,GI50,[32],1.2 µM
same,CC50,[32]; [50],21.8 µM
same,GI50,[33],5 µM
same,CC50,[33]; [50],95.4 µM
same,GI50,[34],2.2 µM
same,CC50,[34]; [50],> 100 µM
same,GI50,[35],5 µM
same,CC50,[35]; [50],66.1 µM
same,GI50,[36],7.2 µM
same,CC50,[36]; [50],> 100 µM
same,Activity,[37],18.7%
same,Activity,[38],-4.1%
same,GI50,[39],1.6 µM
same,CC50,[39]; [50],8.1 µM
same,Activity,[40],56.5%
same,GI50,[41],1.9 µM
same,CC50,[41]; [50],7.9 µM
same,Activity,[42],43.9%
same,Activity,[43],116.7%
same,Activity,[44],25.7%
same,Activity,[45],67.4%
same,GI50,[46],1.9 µM
same,CC50,[46]; [50],> 100 µM
same,Activity,[47],54.6%
same,GI50,[48],3.1 µM
same,CC50,[48]; [50],> 100 µM
same,Activity,[49],72.1%
